Source: ChEMBL document CHEMBL1122501, “Potential antiatherosclerotic agents. 2. (Aralkylamino)- and (alkylamino) benzoic acid analogues of cetaben” (1983)

Tests used:
[1] = molecular target: T1, Sterol O-acyltransferase 1 (Rattus norvegicus) (UniProt O70536); experiment: In vitro inhibitory activity against acyl coenzyme A:cholesterol acyltransferase (ACAT); set-up: concentration or dose not given beside the values; details: concentration not given here
T1 sequence (whole entry): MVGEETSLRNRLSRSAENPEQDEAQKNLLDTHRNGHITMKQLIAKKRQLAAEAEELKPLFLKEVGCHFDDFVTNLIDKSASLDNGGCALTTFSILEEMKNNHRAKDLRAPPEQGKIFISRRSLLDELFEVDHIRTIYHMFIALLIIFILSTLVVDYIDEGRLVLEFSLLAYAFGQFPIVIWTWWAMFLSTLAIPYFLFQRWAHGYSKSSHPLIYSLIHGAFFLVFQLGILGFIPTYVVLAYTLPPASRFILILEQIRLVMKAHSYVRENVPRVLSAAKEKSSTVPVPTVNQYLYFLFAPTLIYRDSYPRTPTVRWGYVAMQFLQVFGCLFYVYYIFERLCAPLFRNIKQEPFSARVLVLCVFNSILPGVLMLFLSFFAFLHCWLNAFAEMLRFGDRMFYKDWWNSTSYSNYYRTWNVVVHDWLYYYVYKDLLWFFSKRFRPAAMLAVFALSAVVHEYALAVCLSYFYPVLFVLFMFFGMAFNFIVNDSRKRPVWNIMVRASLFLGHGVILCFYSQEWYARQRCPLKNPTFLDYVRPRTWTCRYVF
Method in brief: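 ACAT enzyme from rat adrenal homogenate in 0.2 M KH2PO4 buffer pH 7.4, 1000g 15 min 5 °C supernatant (microsomal fraction). Supernatant + BSA (50 mg/mL) + compound at final 5.2 μg/mL + buffer preincubated 10 min 37 °C; [14C]oleoyl-CoA (0.4 μCi) added, 30 min 37 °C. Lipids extracted, TLC; cholesteryl ester zone counted. Mean % inhibition vs no-compound control; Student's t test.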

Rattus norvegicus [2] = experiment: In vivo triglyceride lowering activity, dosed at 0.03 % of the diet; type: functional
Method in brief: (§1)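 Male CFE or CD-1 Sprague-Dawley rats, 140-150 g; 8 per control group, 4 per test group. Compound mixed into ground chow (w/w) via MeOH-CHCl3 (1:3) solution, solvent evaporated; controls got solvent-treated chow. Fed ad libitum 5 days, food intake monitored, killed fed and bled. Serum sterols and triglycerides by adapted autoanalyzer methods; mean percent of control, Student's t test.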

Rattus norvegicus [3] = experiment: In vivo Sterol lowering activity at dose as 0.03 % of the diet.; type: functional; method in brief: as §1
Rattus norvegicus [4] = experiment: In vivo Sterol lowering activity at dose as 0.10 % of the diet.; type: functional; method in brief: as §1
Rattus norvegicus [5] = experiment: In vivo Triglyceride lowering activity at dose as 0.01 % of the diet; type: functional; method in brief: as §1
Rattus norvegicus [6] = experiment: In vivo triglyceride lowering activity dosed at 0.10 % of the diet; type: functional; method in brief: as §1
Rattus norvegicus [7] = experiment: In vivo Sterol lowering activity at dose as 0.01 % of the diet.; type: functional; method in brief: as §1
Rattus norvegicus [8] = experiment: In vivo Triglyceride lowering activity at dose as 0.03 % of the diet.; type: functional; method in brief: as §1
Rattus norvegicus [9] = experiment: In vivo sterol lowering activity dosed at 0.10 % of the diet; type: functional; method in brief: as §1
Rattus norvegicus [10] = experiment: In vivo triglyceride lowering activity, dosed at 0.01 % of the diet.; type: functional; method in brief: as §1
Rattus norvegicus [11] = experiment: In vivo triglyceride lowering activity, dosed at 0.10 % of the diet.; type: functional; method in brief: as §1

inhibition [1] [%]	SMILES	serum triglycerides, percent of control (Rattus norvegicus [2]) [%]	serum sterol level, percent of control (Rattus norvegicus [3]) [%]	serum sterol, percent of control (Rattus norvegicus [4]) [%]	Diet (Rattus norvegicus [5]) [%]	serum triglycerides, percent of control (Rattus norvegicus [6]) [%]	serum sterol, percent of control (Rattus norvegicus [7]) [%]	Diet (Rattus norvegicus [8]) [%]	serum sterol, percent of control (Rattus norvegicus [9]) [%]	Diet (Rattus norvegicus [10]) [%]	Diet (Rattus norvegicus [11]) [%]
37	CCOC(=O)c1ccc(NCCCCCCc2ccco2)cc1	64	103	90	68	60	95				
21	O=C(O)c1ccc(NCCCCCCc2ccco2)cc1		87			51	91	61	86	67	
44	CCOC(=O)c1ccc(NCc2cccs2)cc1		98				104	78		94	
0	O=C(O)c1cccc(NCCCc2ccc(Cl)cc2)c1		89	92		37	103	93		80	
56	CCOC(=O)c1ccc(NCCCc2ccco2)cc1		94	101			96	96		90	83
37	CCOC(=O)c1ccc(NCCCc2ccccc2F)cc1		100	97			104	116		106	92
18	O=C(CCCCCc1ccc(Cl)cc1)Nc1ccc(C(=O)O)cc1		93	99			86	104		96	90
21	O=C(OCC(O)CO)c1ccc(NCCCc2ccccc2)cc1 (centres undefined)		85		57	49	90	92	74		
38	COc1ccc(CCCNc2ccc(C(=O)O)cc2)cc1		86				89	89	70	82	91
21	O=C(O)c1ccc(NCCCc2c(Cl)cccc2Cl)cc1			106							82
43	CCOC(=O)c1ccc(NCCCc2ccc(Cl)c(Cl)c2)cc1		98	90		66	86	98		90	
23	CCOC(=O)c1ccc(NC/C=C/c2ccc(Cl)cc2)cc1	45	100	78	64	46	93				
30	CCOC(=O)c1ccc(NCCCCCCc2ccc(Cl)cc2)cc1	68	95	85	73	50	99				
91	CCOC(=O)Cc1ccc(NCCCc2ccc(Cl)cc2)cc1	126	91	91			103			119	67
30	CCOC(=O)c1ccc(NC(=O)CCc2ccc(Cl)cc2)cc1		107	99	85	66	101	101			
